High-throughput results from PubChem.
procasp7 counter – procaspase-7 activators, primary screen, counter-screen for procaspase-3 activator project, biochemical, absorbance, HTS, human; 330,000 compounds, 0.093% hits; activation, % at 8.5 µM; AID 463210, 2010; Caspase-7 (Homo sapiens), P55210; recombinant procaspase-7, Ac-DEVD-pNA absorbance 405 nm; D23A/D198A/D206A triple mutant, cannot self-cleave; scale: DMSO 0, 5 µM enzyme 100;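 active = percent activation above the screen-wide mean plus 3 SD, cut at about 25% in these data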
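Assay system: Uncleavable procaspase-7 mutant enzyme | Input: 2 µM procaspase-7 mutant as dispensed | Timing: 1 h compound preincubation, 2 h substrate cleavage, 25 °C | Repeats: One well per compound | Control set: DMSO wells as 0%, DMSO with 5 µM added PC-7 as 100% | Technique: Epi-absorbance of released pNA at 405 nm, two timepoints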
Lipid droplet – inhibitors of hepatocyte lipid droplet formation, primary screen, imaging, high-throughput imaging, BODIPY stain; AML12 mouse hepatocytes, oleate lipid droplets; inhibition, % at 6.5 µM; 240,000 compounds, 0.4% hits;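 active = lipid droplet intensity inhibited by at least 50%, with more than 500 cells counted; inconclusive = wells with under 300 cells, treated as cytotoxic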
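Material – mouse AML12 hepatocyte cell line, fixed after treatment · Compound dosing – one dose, 6.5 µM compound · Times – compound with oleate, overnight · Measured by – Image-based BODIPY and DAPI two-channel analysis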
VLA-4 inh – inhibition in human VLA-4 binding assay, primary screen, VLA-4 allosteric modulator project, MLPCN library, flow cytometry, VLA-4 expressing cells; Integrin alpha-4 (Homo sapiens), P13612; ligand binding flow cytometry; inhibition, % (about 7 µM as worked out from the volumes in the protocol); 330,000 compounds, 0.2% hits; AID 2557, 2010; in the data active = inhibition above about 50%
GRK2 aptamer HTS – compounds blocking aptamer binding on GRK2 – biochemical, human GRK2, bead flow cytometry, HTS, primary screen; inhibition of aptamer binding, % at 10 µM; AID 488847, 2010; FAM-aptamer displacement from GRK2; Beta-adrenergic receptor kinase 1 (Homo sapiens), P25098; 330,000 compounds, 0.59% hits;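 active = inhibition of aptamer binding above 40%, roughly 3 SD of noise, on plates passing a quality check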;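 also: median bead fluorescence of bound FAM aptamer so fluorescent compounds give negative values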
Target sequence (P25098 whole entry, looked up): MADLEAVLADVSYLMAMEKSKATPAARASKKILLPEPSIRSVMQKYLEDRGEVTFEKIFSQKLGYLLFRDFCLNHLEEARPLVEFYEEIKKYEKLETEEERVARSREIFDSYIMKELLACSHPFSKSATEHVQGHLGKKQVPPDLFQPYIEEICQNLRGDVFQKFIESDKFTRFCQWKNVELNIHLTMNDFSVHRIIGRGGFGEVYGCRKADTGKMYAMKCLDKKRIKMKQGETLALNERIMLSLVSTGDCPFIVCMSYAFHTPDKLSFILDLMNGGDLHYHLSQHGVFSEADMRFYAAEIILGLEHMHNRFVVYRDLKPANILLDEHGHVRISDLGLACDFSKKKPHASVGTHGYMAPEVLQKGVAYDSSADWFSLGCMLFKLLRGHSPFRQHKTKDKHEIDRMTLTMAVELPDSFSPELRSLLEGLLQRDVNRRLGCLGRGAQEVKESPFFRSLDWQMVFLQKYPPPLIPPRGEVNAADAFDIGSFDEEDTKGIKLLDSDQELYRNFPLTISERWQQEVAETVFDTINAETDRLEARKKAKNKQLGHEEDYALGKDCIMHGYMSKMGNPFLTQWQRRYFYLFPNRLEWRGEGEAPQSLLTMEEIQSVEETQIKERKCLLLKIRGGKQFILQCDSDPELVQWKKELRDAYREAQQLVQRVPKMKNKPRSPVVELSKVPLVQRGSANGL
proCasp3 act – activators of human procaspase-3 D3A mutant, primary screen, biochemical, absorbance, PC-3 D3A mutant, single concentration | activation, % at 8.5 µM | 330,000 compounds, 0.11% hits | recombinant procaspase-3 D3A, Ac-DEVD-pNA absorbance 405 nm | AID 463141, 2010;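 active = activation above the mean of all tested compounds plus 3 SD, cut at about 21% in these data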
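Assay system: Procaspase-3 D3A mutant, all three cleavage aspartates alanine. Buffer or medium: Zinc-free HEPES saline buffer with Triton X-100. Times: 1 h compound preincubation, 2 h substrate hydrolysis at 25 °C. Measured by: 405 nm absorbance of p-nitroaniline, reads at 0 and 120 min. Read-out basis: percent activation relative to control range. Replicates: singlicate.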
JMJD2C inh – inhibitors of GASC-1 histone demethylase, primary screen, biochemical, fluorescence, DELFIA europium; Lysine-specific demethylase 4C (Homo sapiens), Q9H3R0; GST-JMJD2C(1-420) H3K9me3 demethylation; inhibition, % at 2.35 µM; 330,000 compounds, 0.069% hits;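 active = more than half of a compound's replicate wells show inhibition beyond 50%, single wells judged on their own value; inconclusive = some, but no more than half, of replicates pass 50% inhibition; inactive = no replicate passes 50% inhibition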;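 also: signal counts dimethyl H3K9 product captured on neutravidin plate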
GRK2 inh confirm – GRK2 aptamer-displacing inhibitors, retest, confirmation, biochemical, cherry pick 1, bead flow cytometry. shares compounds with GRK2 aptamer HTS. aptamer displacement, % at 10 µM. 2,000 compounds, 4% hits. AID 504451, 2011. bead-bound GRK2, FAM-aptamer displacement;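 active = aptamer displacement above 40%, near three times the noise of non-fluorescent compounds, on plates passing quality checks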;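 also: negative values mostly reflect intrinsic compound fluorescence rather than true enhancement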
Aptamer quench 1 – quenches fluorescent RNA aptamer, GRK2 hit artifact; 110 tested, under 10 active; Fluorescent RNA aptamer beads, quenching, flow cytometry; active compounds read high; shares compounds with GRK2 aptamer HTS; fluorescence change (kMESF span), kMESF (concentration not given with the values);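 active = compounds whose bead fluorescence drops by more than 37 kMESF across the dose range, marking them as dye quenchers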
Aptamer quench SP – quenches fluorescent RNA aptamer, GRK2 hit artifact. Carboxyfluorescein RNA aptamer on beads, flow cytometry quenching; active compounds read low. fluorescence response (% of DMSO), % at 10 µM. shares compounds with GRK2 aptamer HTS. 2,000 tested, under 10 active;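 active = compounds that quench the bead-bound fluorescent RNA probe, cutting fluorescence to under half of the solvent control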;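 also: counterscreen run without GRK2 so only probe quenching by compound is measured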
GRK2 CP2 – GRK2 aptamer-displacing inhibitors, hit retest, confirmation, biochemical, cherry pick 2, bead flow cytometry; shares compounds with GRK2 aptamer HTS; bead-bound GRK2, FAM-aptamer displacement; inhibition of aptamer binding, % at 10 µM; 360 tested, under 10 active; AID 504782, 2011;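 active = inhibition of aptamer binding above 40%, about triple the noise seen with nonglowing compounds, on plates passing quality control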;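 also: negative values mostly come from compounds that fluoresce themselves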
FAM quench SP – aptamer fluorescence quenching in GRK2 counter-screen; shares compounds with GRK2 aptamer HTS; carboxyfluorescein RNA aptamer beads, flow cytometry quenching; active compounds read low; fluorescence response vs DMSO, % at 10 µM; 360 tested, under 10 active; AID 588494;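 active = response vs DMSO under 50%, meaning signal dropped by over half, treated as fluorescence quencher; inconclusive = no clear call, values can overlap the other calls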;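 also: labelled aptamer on streptavidin beads without GRK2 as a quench counter-screen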
FAM quench PS1 – quenchers of FAM-labeled RNA aptamer fluorescence, dose response, artefact control for GRK2 aptamer binding project, biochemical, powder set 1, flow cytometry. Bead-bound FAM RNA aptamer fluorescence quenching; active compounds read low. shares compounds with GRK2 aptamer HTS. AID 588496, 2011. 35 tested, under 10 active. fluorescence ratio to DMSO, % at 11.1 µM;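 active = compounds that dim the fluorescent label, raw bead signal shifting by over 33 units between lowest and highest dose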
Each line names hits and unclear results; the compound was inactive in the other large screens (follow-up assays come after a bar, where shown). This is a sample that favours compounds with a hit; in the whole collection about 1.3% have one here.

O=C1CSc2ccc(S(=O)(=O)NCc3ccccc3Cl)cc2N1	none
O=C(CCCn1c(=S)[nH]c2ccccc2c1=O)N1CCN(c2cccc(Cl)c2)CC1	none (no result: Lipid droplet) | GRK2 inh confirm inactive | Aptamer quench SP inactive
COc1ccc(-c2cc(C(=O)NCc3ccc(Cl)cc3)no2)cc1OC	none | GRK2 inh confirm inactive | Aptamer quench SP inactive
O=Cc1ccc(Oc2nc(Cl)ncc2F)cc1	none (no result: procasp7 counter, proCasp3 act) | GRK2 inh confirm inactive | Aptamer quench SP inactive
CCOCCCNc1ncnc2c1[nH]c1ccccc12	none
COc1ccccc1Oc1cc(-n2nc(C)cc2C)ncn1	GRK2 aptamer HTS 82 | GRK2 CP2 inactive | FAM quench SP inactive
O=C1OCc2ccc(NC(=O)c3sccc3Cl)cc21	GRK2 aptamer HTS 73 | GRK2 inh confirm inactive | Aptamer quench SP inactive
Cc1ccc(Cl)c(NC(=O)COC(=O)c2cc[n+]([O-])cc2)c1Cl	none (no result: Lipid droplet)
COC(=O)Cn1c(=NC(=O)CCS(=O)(=O)c2ccccc2)sc2c(OC)ccc(OC)c21	none
CCC1CCCCN1Cc1nc2c(c(=O)n(C)c(=O)n2C)n1CCC(C)C (stereo unspecified)	none | GRK2 inh confirm inactive | Aptamer quench SP inactive
Cc1ccc(C(=O)NC(=S)N2CCCCCC2)cc1	none (no result: Lipid droplet)
O=C(COc1ccccc1N1C(=O)c2ccccc2C1=O)c1ccc(Cl)cc1	GRK2 aptamer HTS 73 | GRK2 inh confirm inactive | Aptamer quench SP inactive
CC(CS(=O)(=O)c1ccc2c(c1)NC(=O)CS2)C(=O)NCc1ccccc1Cl (stereo unspecified)	GRK2 aptamer HTS 99 | GRK2 inh confirm 78 | Aptamer quench 1 inactive | Aptamer quench SP inactive | FAM quench PS1 inactive
C/C=C\C=C/C(=O)Nc1cccc(C2=NOC3(C2)C[C@@H](C(N)=O)N(C(=O)COc2ccc(Cl)cc2)C3)c1 (stereo partly specified)	none
Cc1cc(C)c(C(=O)COC(=O)c2nn(C)c(=O)c3ccccc23)cc1C	none (no result: Lipid droplet)
Cc1cc(NS(=O)(=O)c2ccc(NC(=O)c3c(F)c(F)c(F)c(F)c3F)cc2)nc(C)n1	GRK2 aptamer HTS 56.0 | GRK2 CP2 inactive | FAM quench SP inactive
CSCCC(NS(=O)(=O)c1ccccc1F)C(=O)Nc1cccc(C)n1 (stereo unspecified)	none
CCC1CCCCN1Cc1nc2c(c(=O)n(C)c(=O)n2C)n1CC(C)C (stereo unspecified)	none | GRK2 inh confirm inactive | Aptamer quench SP inactive
Cc1ccc(-c2noc(C3CCCN(C(=O)c4cccc(F)c4)C3)n2)cc1 (stereo unspecified)	GRK2 aptamer HTS 100 | GRK2 inh confirm inactive | Aptamer quench SP inactive
O=C(CSc1nncn1-c1ccccc1)NC1CCCC1	none
Cn1nc(C(=O)OCC(=O)Nc2ccc(F)cc2Cl)c2ccccc2c1=O	none (no result: Lipid droplet)
COc1ccc(Cl)cc1NC(=O)Cn1c(=O)oc2ccccc21	none
NS(=O)(=O)c1ccc(NC(=O)CN2CCN(S(=O)(=O)/C=C/c3ccccc3)CC2)cc1	GRK2 aptamer HTS 54 | GRK2 inh confirm inactive | Aptamer quench SP inactive
O=C(NCc1nnnn1-c1ccc(F)c(F)c1)c1ccc2c(c1)OCO2	none (no result: Lipid droplet)
O=C(C[n+]1cccc(C(=O)N/N=C/c2ccc(Br)cc2)c1)c1ccccc1	GRK2 aptamer HTS 89 (no result: Lipid droplet) | GRK2 inh confirm inactive | Aptamer quench SP inactive
CC(=O)Nc1ccc(NC(=O)CC2Nc3cccc4cccc(c34)NC2=O)cc1 (stereo unspecified)	none (no result: Lipid droplet)
Nc1nc(NCCO)nc(NCc2ccccc2)c1[N+](=O)[O-]	GRK2 aptamer HTS 97.0 | GRK2 inh confirm inactive | Aptamer quench SP inactive
COCCn1nnnc1C(c1cccc(OC)c1OC)N1CCN(C(=O)c2ccco2)CC1 (stereo unspecified)	GRK2 aptamer HTS 100.0 | GRK2 inh confirm inactive | Aptamer quench SP inactive
COc1cc(C2C(=O)N(C3CCCC3)CC(=O)N2Cc2ccco2)ccc1OC(C)C (stereo unspecified)	GRK2 aptamer HTS 58.0 (no result: Lipid droplet) | GRK2 inh confirm inactive | Aptamer quench SP inactive
COc1cccc(NC(=S)NNC(=O)CCn2cc([N+](=O)[O-])cn2)c1	none
O=c1[nH]c(Cc2cccc(C(F)(F)F)c2)nc2ccccc12	none | GRK2 inh confirm inactive | Aptamer quench SP inactive
COCCNC(=O)c1c[nH]c2ccc(S(=O)(=O)Nc3ccc(F)cc3F)cc2c1=O	GRK2 aptamer HTS 91.0 | GRK2 inh confirm inactive | Aptamer quench SP inactive
COc1ccc(-c2c(NC(=O)CC(C)C)n(C)c3ccccc3c2=O)cc1OC	GRK2 aptamer HTS 87.0 (no result: Lipid droplet) | GRK2 inh confirm inactive | Aptamer quench SP inactive
COc1ccc(N(CC(=O)NC2CCCC2)S(=O)(=O)c2c(C)[nH]c(=O)[nH]c2=O)cc1	none (no result: Lipid droplet) | GRK2 inh confirm inactive | Aptamer quench SP inactive
CN(Cc1ccccc1)C(=O)CCS(=O)(=O)c1ccc2c(c1)NC(=O)CS2	none | GRK2 CP2 inactive | FAM quench SP inactive
COCCn1cnc2c1c(=O)n(Cc1ccccc1C#N)c(=O)n2Cc1ccccc1	none
COC(=O)C1CCN(C2=C(NS(=O)(=O)c3ccc(Cl)cc3)C(=O)c3ccccc3C2=O)CC1	none
CCn1c(CN(C)c2ccccc2)nc2ccccc21	none
